# This is a sample that favours compounds with a hit; in the whole collection about 1.4% have one here.
# T cell modulator: modulators of CD8 T cell-vesicle binding, primary screen, mouse 2C CD8+ T cells, flow cytometry | AID 2052, 2009 | hit rate 0.068% among 330,000 | response (vesicle binding), % at 7 µM | 2C CD8+ T cell-vesicle binding; hits give low values;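 active = response, share of CD8 T cells binding vesicles, and their 90th percentile fluorescence all below set limits, cut at about 80% in these data, passing the limit was not always enough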;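 also: values below 100% mean blocked vesicle binding to the CD8+ T cells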
#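 Incubation: binding step 1.5 h, 37 °C, antibody labelling 20 min, ice; system: murine 2C transgenic CD8+ T lymphocytes; technique: cytometric PE anti-B7-1 and Alexa647 anti-CD8 signals after 1% paraformaldehyde fixation; also added: QL9-charged Drosophila Ld/ICAM-1/B7-1 vesicles; control set: naked versus QL9-loaded vesicles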
# HIF activator: HIF pathway transcriptional activators, primary screen, cell-based, U2OS HRE-luciferase, luminescence. activation, % at 7.5 µM (by protocol). AID 1910, 2009. U2OS HRE-luciferase reporter; normalized: DMSO 0%, desferrioxamine 100%. hit rate 0.32% among 300,000;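 active = mean activation of at least 10% of the iron chelator positive control signal, with at least half of replicates also reaching 10%; inconclusive = mean and replicate majority disagree about reaching 10%; inactive = mean and most replicates under 10%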
# JMJD2C inh: inhibitors of GASC-1 histone demethylase, primary screen, biochemical, fluorescence, DELFIA europium. Lysine-specific demethylase 4C (Homo sapiens), Q9H3R0. GST-JMJD2C(1-420) H3K9me3 demethylation. inhibition, % at 2.35 µM. hit rate 0.069% among 330,000;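 active = more than half of a compound's replicate wells show inhibition beyond 50%, single wells judged on their own value; inconclusive = some, but no more than half, of replicates pass 50% inhibition; inactive = no replicate passes 50% inhibition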;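 also: signal counts dimethyl H3K9 product captured on neutravidin plate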
# Target sequence (Q9H3R0 1-420 limits assumed): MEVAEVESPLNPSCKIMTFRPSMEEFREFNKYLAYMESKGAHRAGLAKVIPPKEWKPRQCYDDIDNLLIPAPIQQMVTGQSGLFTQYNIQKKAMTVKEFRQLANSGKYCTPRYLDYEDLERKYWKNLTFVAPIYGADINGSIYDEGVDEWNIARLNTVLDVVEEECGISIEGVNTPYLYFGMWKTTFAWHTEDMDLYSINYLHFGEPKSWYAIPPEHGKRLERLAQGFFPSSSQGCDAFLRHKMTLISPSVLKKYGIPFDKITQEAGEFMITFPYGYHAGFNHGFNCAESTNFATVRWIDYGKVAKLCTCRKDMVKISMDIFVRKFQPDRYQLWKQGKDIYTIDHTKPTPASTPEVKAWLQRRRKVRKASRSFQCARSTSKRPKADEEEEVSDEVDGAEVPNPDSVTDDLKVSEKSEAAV
# SUMO Mot1 rescue: yeast Mot1-301 growth rescue at high temperature, primary screen, SUMOylation pathway inhibitor project, S. cerevisiae, ATP luminescence, 38.5C; S. cerevisiae Mot1-301 growth rescue; percent above DMSO median, 100 means doubled; growth rescue, % at 18.8 µM; hit rate 1% among 320,000;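 active = every valid replicate shows activation above 250% relative to neutral control wells; inactive = the rest, any valid replicate at or below 250%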
# Mot1 SUMO dose: growth restoration of Mot1-301 yeast on galactose, dose response, SUMO pathway inhibitor project, whole organism, S. cerevisiae, ATP luminescence, cherry-picked samples | shares compounds with SUMO Mot1 rescue | S. cerevisiae Mot1-301 galactose growth, 24 h; -100 = growth of slx-deleted rescue strain | growth activity, percent, % at 42 µM | 2,300 tested, under 10 active | AID 493004, 2010;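 active = Signal drops as the depositor expects, and the fitted half-maximal dose is no more than ten times the top valid tested dose; inconclusive = Poor fit, or a flat curve whose signal drops by 30% to 70%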;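 also: more negative values mean stronger growth rescue toward the control strain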
# Hits are given with their value; – = inactive; ? = inconclusive; · = no result given; + = active, no number; ! = repeats disagree.
SMILES,T cell modulator,HIF activator,JMJD2C inh,SUMO Mot1 rescue,Mot1 SUMO dose
O=S(=O)(Cc1ccccc1Cl)NCCc1ccc(F)cc1,–,–,–,–,·
Cc1c(Cl)c([N+](=O)[O-])nn1CC(=O)NC12CC3CC(CC(C3)C1)C2,–,?,–,952,–
Cc1ccc(NC(=O)Cn2nnc(C(=O)Nc3ccc(F)c(Cl)c3)c2N)cc1,–,–,–,–,·
O=C(NC1C/C(=N/O)c2cc3c(cc21)OCO3)C(F)(F)F (centres undefined),–,–,–,–,·
CCOc1ccc2nc(CN3CCN(Cc4ccccc4OCC)C(CCO)C3)ccc2c1 (centres undefined),–,–,–,511,–
COc1cccc(N=Nc2c(=O)[nH]n3c(=O)c4c([nH]c23)CCC4)c1,–,–,–,–,·
CC[n+]1c(/C=C(\C)SC)sc2ccccc21,–,·,–,539.9,–
Cc1ccc(-c2csc3ncn(CC(=O)N4CCOCC4)c(=O)c23)cc1,–,–,–,362,–
COCCN(C(=O)C1CC1)c1nnc(-c2ccc(C)cc2)s1,–,–,–,731,–
COc1ccc2[nH]c(=O)c(CN(C(=O)c3ccccn3)c3ccccc3)cc2c1,–,–,–,+,–
CC1CC(C)(C)N2C(=O)C3(Nc4ccccc4S3)c3cccc1c32 (centres undefined),–,–,–,723,–
CN(CCNC(=O)CCNC(=O)Cn1ccc2ccccc2c1=O)Cc1ccccc1,–,–,–,–,·
CCOC(=O)c1oc2cc(OC(C)=O)ccc2c(=O)c1-c1ccc(OC)c(OC)c1,–,–,–,510,–
COc1cccc(N2C(=O)CC(N3CCN(C(=O)c4ccco4)CC3)C2=O)c1 (centres undefined),–,–,–,–,·
CNC(=S)N1CCN(c2nc3ccccc3s2)CC1,–,–,–,–,·
CN(CC(=O)Nc1ccc(F)cc1)C(=O)CSc1nc2ncc(Cl)cc2[nH]1,–,–,–,–,·
CC(=O)N(C(C)=O)C1=C(C#N)C2(CCCCC2)Cc2ccccc21,–,–,–,871,–
CCOc1ccccc1CN1CCN(CC2CC2)CC1CCO (centres undefined),–,–,–,–,·
COCCCNCC(O)COc1cccc2[nH]c(C)cc12 (centres undefined),–,–,–,773.0,–
Cc1ccc(S(=O)(=O)N2CCOCC2)cc1NC(=O)COC(=O)Cc1cccs1,–,–,–,–,·
CCc1ccc2[nH]c(=O)c(C(c3nnnn3Cc3ccccc3)N3CCOCC3)cc2c1 (centres undefined),–,–,–,478,–
O=C1CCCN1CCC1CCN(C2CC(=O)N(Cc3ccc(N4CCCC4=O)cc3)C2=O)CC1 (centres undefined),–,–,–,–,·
Cc1ccc(/C=C/C(=O)c2ccc([N+](=O)[O-])o2)cc1,–,–,–,+,–
CCN1CCN(Cc2c3ccccc3cc3ccccc23)CC1,–,–,–,–,·
Cc1c(C(=O)N2CCCC2)c(S(=O)(=O)Nc2ccccc2)c(C)n1C,–,–,–,–,·
SMILES,T cell modulator,HIF activator,JMJD2C inh,SUMO Mot1 rescue,Mot1 SUMO dose
CCC(c1nnnn1C1CCCC1)N1CCN(c2cccc(OC)c2)CC1 (centres undefined),–,–,–,747.4,–
CCN(CC1COc2ccccc2O1)C(=S)NCCCN(C)C (centres undefined),–,–,–,+,–
COc1cc(/C=C2\NC(=S)N(C)C2=O)ccc1OCc1cccc(F)c1,–,–,–,563,–
Nc1cc(=O)[nH]c(=O)n1CCc1ccccc1,–,–,–,542,–
O=C1/C(=C/c2cccnc2)SC(=S)N1N1CCOCC1,–,–,–,–,·
Cc1sc2ncnc(N3CCC(C(=O)NNC(=O)COc4ccccc4Cl)CC3)c2c1C,–,–,–,–,·
Cc1c(C)c2c(c(C)c1O)CCC(C)(C(=O)O)O2 (centres undefined),–,·,·,548,–
Cc1ccc(C(=O)/C=C/c2ccc(-c3ccccc3[N+](=O)[O-])o2)cc1,–,–,–,491,–
COc1ccc(N=C2SC(C(=O)O)CC(=O)N2Cc2ccc(OC)c(OC)c2)cc1 (centres undefined),–,–,–,529.1,–
COc1ccc(CNC(=O)C2CCCN(S(=O)(=O)N3CCC(C)CC3)C2)c(OC)c1 (centres undefined),–,–,–,–,·
Cc1cc([N+](=O)[O-])nn1CC(=O)NNC(=S)Nc1ccc([N+](=O)[O-])cc1,–,–,–,671.8,–
C/C(=N\N1CCN(Cc2ccccc2Cl)CC1)c1ccc([N+](=O)[O-])cc1,–,–,–,832,–
Cc1cccc(C(=O)Nc2ccc(NC(=O)CN3CCOCC3)cc2)c1,–,–,–,–,·
COc1ccc(-c2ccc(NS(=O)(=O)c3cc([N+](=O)[O-])c(C)c([N+](=O)[O-])c3)cc2)nn1,–,–,–,–,·
FC(F)(F)c1nc(SCc2ccccc2)n[nH]1,–,–,–,–,·
O=C(O)CCSc1ccc([N+](=O)[O-])cc1[N+](=O)[O-],–,–,–,363,–
CCOC(=O)C1ON2CCCCC2C1(O)C(F)(F)F (centres undefined),–,–,–,528,–
O=C(COc1ccccc1)NCCS(=O)(=O)N1CCN(c2ccccc2)CC1,–,–,–,380,–
Cc1nc2sc(C(=O)Nc3ccccc3Cc3ccccc3)c(C)c2c(=O)[nH]1,–,–,–,–,·
COc1ccc(NC(=O)C2CCCN(C(=O)Nc3cccc(OC)c3)C2)cc1 (centres undefined),–,–,–,381,–
N=c1c2c(n(Cc3ccc(Br)cc3)c3c1CCC3)CCCC2,–,–,–,–,·
OCC[C@@H]1C[C@H](O)[C@@H](O)[C@]2(CCc3ccccc3CO2)O1,–,–,–,751,–
CS(=O)(=O)N1CCC(Oc2ccccc2C(=O)N2CCN(CC3CC3)CC2)CC1,–,–,–,–,·
Cc1ccc(C(C)C)c(OCC(=O)NN2C(=O)c3ccccc3C2=O)c1,–,–,–,–,·
COCC(C)n1c(-c2ccc3c(c2)NC(=O)CO3)csc1=Nc1ccc(OC(F)F)cc1 (centres undefined),–,–,–,532,–
SMILES,T cell modulator,HIF activator,JMJD2C inh,SUMO Mot1 rescue,Mot1 SUMO dose
O=C(CCC1CCCN(C(=O)Cc2cccc(F)c2)C1)N1CCN(c2ccccn2)CC1 (centres undefined),–,–,–,426.3,–
CC(C)Cc1ccc(C(=O)NCCOc2ccccc2)o1,–,–,–,–,·
O=C(NC(=S)NNC(=O)c1ccccc1O)c1cccc([N+](=O)[O-])c1,–,–,–,368,–
CCn1nccc1C(=O)Nc1ccccc1OC,–,–,–,747,–
CN(C)c1ccnc2sc3c(NCC(O)CO)ncnc3c12 (centres undefined),–,–,–,616,–
Cc1ccc(NC(=O)N[C@H](C(=O)O)C(C)C)c(C)c1,–,–,–,830.2,–
Cc1ccc(NS(=O)(=O)c2csc(C(N)=O)c2)cc1C,–,–,–,369,–
Cc1ccnc(NC(=O)c2ccc(Br)s2)c1,–,–,–,618,–
O=C1CSC(c2ccc(F)c(F)c2)N1c1ccccc1F (centres undefined),–,–,–,891,–

# Screening results deposited in PubChem by several laboratories.
